Screening results as filed in PubChem.
A selection: hits, their analogues and other compounds. The true share with any hit is near 4.5%.
OX1R antag-1: OX1R (HCRTR1) antagonists, primary screen, fluorescence, CHO/OX1R cells, Fluo-8 calcium, orexin A. Orexin/Hypocretin receptor type 1 (Homo sapiens), O43613. Fluo-8 calcium fluorescence. inhibition, % at 5 µM. 330,000 compounds, 0.43% hits. AID 434989, 2010;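 active = inhibition above its plate's threshold, mean inhibition of all tested compounds on the plate plus 3 SD, cut at about 37% in these data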;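 note: 0% = orexin A challenge wells and 100% = SB-334867-A antagonist wells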
OX1R antag-2: antagonists of human orexin 1 receptor (OX1R) | inhibition, % at 6.6 µM | 330,000 compounds, 1.8% hits | Orexin/Hypocretin receptor type 1 (Homo sapiens), O43613 | OX1R-expressing cells, FRET antagonist read-out | AID 485270, 2010; in the data active = inhibition mostly above about 38%, no sharp cut-off; inactive = mostly below about 40%;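 note: 0% = agonist challenge alone and 100% = reference antagonist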
TAAR1 agonist: human TAAR1 agonists, primary screen, Fluo-8 calcium fluorescence, CHO RD-HGA16 cells; AID 624467, 2012; activation, % at 3 µM; vehicle wells 0%, saturating PEA agonist 100%; Trace amine-associated receptor 1 (Homo sapiens), Q96RJ0; 360,000 compounds, 0.99% hits;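 active = activation above the mean activation of all test compounds in the run plus 3 SD, cut at about 38% in these data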
Target sequence (Q96RJ0 whole entry, looked up): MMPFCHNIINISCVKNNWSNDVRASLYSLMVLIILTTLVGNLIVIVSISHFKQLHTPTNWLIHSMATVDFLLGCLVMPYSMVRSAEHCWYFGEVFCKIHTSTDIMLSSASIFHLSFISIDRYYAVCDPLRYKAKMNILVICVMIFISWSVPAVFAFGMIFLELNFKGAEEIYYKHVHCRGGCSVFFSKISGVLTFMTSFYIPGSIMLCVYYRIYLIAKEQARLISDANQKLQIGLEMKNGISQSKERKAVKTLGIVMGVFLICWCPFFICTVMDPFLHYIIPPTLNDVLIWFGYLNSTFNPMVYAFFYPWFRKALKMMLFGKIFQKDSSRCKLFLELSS
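Assay system – CHO-derived RD-HGA16 cells with stable Gα16 and human TAAR1 · Compound dosing – one-point dosing at 3 µM (nominal) · Incubation – 17-24 h seeding, 75 min 37 °C dye, 30 min RT · Measured by – kinetic Fluo-8 calcium fluorescence · Control set – DMSO vehicle as 0%, PEA at EC100 as 100% · Repeats – single well for each compound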
TAAR1 antagonist: human TAAR1 antagonists, primary screen, Fluo-8 calcium fluorescence, CHO RD-HGA16 cells; Trace amine-associated receptor 1 (Homo sapiens), Q96RJ0; antagonist; inhibition, % at 3 µM; 360,000 compounds, 1.5% hits; AID 624466, 2012;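 active = inhibition above a per-plate cutoff, the mean inhibition of test compounds on that plate plus 3 SD, cut at about 49% in these data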;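 note: 0% = DMSO plus EC80 beta-PEA response and 100% = DMSO alone without agonist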
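Material: RD-HGA16 CHO cells with stable hTAAR1 and Gα16; Dosing: single nominal final test compound concentration of 3 µM; Schedule: seeding 17-24 h prior, 75-min 37 °C, 30-min RT dye loading; Detection: kinetic Fluo-8 calcium fluorescence measurement; Measure: % inhibition from peak post-agonist over basal fluorescence ratio; Benchmarks: vehicle and agonist controls.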
GPR7 antag: GPR7 receptor antagonists, primary screen, cell-based, fluorescence, single concentration; Neuropeptides B/W receptor type 1 (Homo sapiens), P48145; GPR7-expressing cells, fluorescence antagonist assay; inhibition, % at 4.4 µM; 290,000 compounds, 1.1% hits; AID 1861, 2009; in the data active = inhibition above about 16%, passing the limit was not always enough;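 note: cells stimulated with the agonist NPW; 0% = agonist with vehicle and 100% = vehicle without agonist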
CHO parental Ca: ATP-evoked calcium signal inhibitors, parental CHO, primary screen, counter-screen for OX1R antagonist project, cell-based, fluorescence, Fluo-8 calcium dye. parental CHO-K1, ATP-induced calcium, Fluo-8 fluorescence. inhibition, % at 5.6 µM. 330,000 compounds, 0.63% hits;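 active = inhibition above that plate's mean sample inhibition plus 3 SD, cut at about 26% in these data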;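 note: 0% = ATP-challenged DMSO wells and 100% = DMSO wells without ATP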
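Test system: untransfected parental CHO cell line; also added: ATP stimulus; dosing: 5.6 µM, single dose; signal: calcium-sensitive Fluo-8 fluorescence; measure: percent inhibition of ATP-evoked calcium rise, normalized to controls; benchmarks: low control ATP plus DMSO, high control DMSO only; replication: one well per compound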
Starred values were filed as active, the others as inactive; · = not tested or not shown.

SMILES | OX1R antag-1 | OX1R antag-2 | TAAR1 agonist | TAAR1 antagonist | GPR7 antag | CHO parental Ca
CCC(C(=O)NCCC(C)C)n1ccc2cc(S(=O)(=O)N3CCCCC3)ccc21 (configuration not stated) | 44.2 | 12.4 | · | · | 13.2 | 52.7*
COC(=O)C1=C(C)N(C)C(=NCC2CC2)NC1c1ccccc1 (configuration not stated) | · | · | 0.7 | -6.1 | · | ·
O=c1c2c([N+](=O)[O-])cc([N+](=O)[O-])cc2nc2ccccn12 | 3.1 | 73.2* | -1.0 | -3.1 | -14.9 | -4.7
c1csc(CNc2nc(NCC3CCCCC3)c3sccc3n2)c1 | · | · | 43.2* | 60.8* | · | ·
COc1ccc(CCN2Cc3c(cccc3[N+](=O)[O-])C2=O)cc1OC | -27.0 | 37.6* | 0.5 | 1.1 | -13.1 | -1.5
C[C@@H]1CN([C@@H](C)CO)S(=O)(=O)c2ccc(-c3ccc(C#N)cc3)cc2O[C@@H]1CN(C)Cc1ccccn1 | · | · | 12.0 | 55.8* | · | ·
Cc1ccc(S(=O)(=O)/N=C2\C(=O)c3ccccc3C([O-])=C2n2cc[n+](CCC(C)C)c2)cc1 | -14.7 | 44.4* | · | · | -3.6 | -8.5
C[N+]1(CC(=O)NNc2c3ccccc3nc3ccccc23)CCOCC1 | -7.5 | 44.2* | -0.2 | -31.4 | -12.0 | -4.2
CCN(CC)C(=O)COc1ccc(-c2nnc(Nc3ccc(OC)c(C(=O)NC)c3)c3ccccc23)cc1 | -35.4 | 8.0 | -1.2 | -9.6 | 18.9* | -24.2
CCOC(=O)c1cc2c(=O)n3ccccc3nc2n(CCOC)c1=NC(=O)C(C)(C)C | -26.7 | 43.0 | 4.3 | -9.6 | -3.4 | 2.9
Cc1cc(C)n(C(=O)c2cccc([N+](=O)[O-])c2)n1 | -1.8 | 23.7 | -0.3 | 1.0 | -14.9 | -3.9
COC(=O)c1sc(-c2ccc(C(C)(C)C)cc2)cc1NC(=O)c1ccccc1C(=O)O | -12.8 | 14.1 | -0.7 | 19.7 | -24.0 | 14.9
O=S(=O)(NCc1cc(-c2ccc(Cl)cc2)no1)c1ccc(Cl)cc1 | 51.1* | 20.4 | 7.8 | 7.0 | -11.9 | 92.6*
CCOC(=O)C1CCCN(C(=O)c2cc(OC)ccc2Br)CC1 (configuration not stated) | · | · | 1.7 | 3.0 | · | ·
S=c1[nH]nc(C2CCCCC2)n1/N=C/c1ccc(Cl)cc1 | -17.0 | -4.0 | -3.0 | -36.1 | -11.9 | -14.9
Cc1cccc(C)c1NC(=O)CN(c1ccccn1)S(=O)(=O)c1ccccc1 | -14.8 | 16.4 | 1.5 | 5.7 | -9.2 | 24.7*
O=C(c1nc[nH]c1C(=O)N1CCc2ccccc2C1)N1CCc2ccccc2C1 | 4.2 | 11.9 | 37.9* | 47.6 | · | -7.7
CCOc1ccccc1CNCC1CCCO1 (configuration not stated) | -20.9 | 0.6 | 4.0 | -6.0 | -10.3 | -13.0
COc1ccc(CCC(C)N(C)Cc2ccccc2)cc1 (configuration not stated) | -8.0 | 9.1 | 1.1 | -1.4 | -6.2 | -8.8
c1ccc(Nc2nc(-c3ccccn3)cs2)cc1 | -14.7 | 76.6* | 6.3 | -2.6 | -0.7 | -24.3
Cc1cc(/C=C2\C(=N)N3N=C(C(C)C)SC3=NC2=O)c(C)n1Cc1ccccc1 | 102.5* | 6.3 | 7.9 | 7.4 | -12.9 | 65.0*
CCCCNc1cccc2c1S(=O)(=O)N[C@H](Cc1ccccc1)CO2 | · | · | -0.8 | 43.2 | · | ·
